Test results taken from ChEMBL document CHEMBL1150818, “Antimalarial, antiviral, and antitoxoplasmosis norsesterterpene peroxide acids from the Red Sea sponge Diacarnus erythraeanus” (J Nat Prod, 2001).
Converted amounts (≈) assume the structure as drawn.

Key:
Plasmodium falciparum [1] = assay: Antimalarial activity against Plasmodium falciparum D6; type: functional, organism-based
[2] = Selectivity index, ratio of IC50 for african green monkey (Cercopithecus aethiops) Vero cells to IC50 for Plasmodium falciparum D6; type: toxicity, cell-based; conditions: read-out: Ratio IC50
Plasmodium falciparum [3] = assay: Antimalarial activity against Plasmodium falciparum W2; type: functional, organism-based
[4] = Selectivity index, ratio of IC50 for african green monkey (Cercopithecus aethiops) Vero cells to IC50 for Plasmodium falciparum W2; type: toxicity, cell-based; conditions: read-out: Ratio IC50
Vero = assay: Cytotoxicity against african green monkey Vero cells; type: cell-based; conditions: Chlorocebus sabaeus
Method in brief: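 Cytotoxicity taken from the same HSV-1 plaque cultures: concentration causing half-maximal loss of uninfected Vero cells from the monolayer surrounding plaques.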

HFF [5] = assay: Toxicity against HFF cells at 0.010 uM after 24 hrs by MTT assay relative to control; type: cell-based; conditions: human, 0.01 µM
Method in brief: (§1)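 Host-cell toxicity for HFF and L929 cells determined by MTT cell proliferation assay; expressed as percent of control.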

HFF [6] = assay: Toxicity against HFF cells at 0.10 uM after 24 hrs by MTT assay relative to control; type: cell-based; conditions: human, 0.1 µM; method in brief: as §1
HFF [7] = assay: Toxicity against HFF cells at 1 uM after 24 hrs by MTT assay relative to control; type: cell-based; conditions: human; method in brief: as §1
HFF [8] = assay: Toxicity against HFF cells at 10 uM after 24 hrs by MTT assay relative to control; type: cell-based; conditions: human; method in brief: as §1
HFF [9] = assay: Toxicity against HFF cells at 0.010 uM after 48 hrs by MTT assay relative to control; type: cell-based; conditions: human, 0.01 µM; method in brief: as §1
HFF [10] = assay: Toxicity against HFF cells at 0.10 uM after 48 hrs by MTT assay relative to control; type: cell-based; conditions: human, 0.1 µM; method in brief: as §1
HFF [11] = assay: Toxicity against HFF cells at 1 uM after 48 hrs by MTT assay relative to control; type: cell-based; conditions: human; method in brief: as §1
HFF [12] = assay: Toxicity against HFF cells at 10 uM after 48 hrs by MTT assay relative to control; type: cell-based; conditions: human; method in brief: as §1
Toxoplasma gondii [13] = assay: Antiparasitic activity against Toxoplasma gondii infected in HFF cells at 0.01 uM after 24 hrs by [3H]uracil incorporation assay relative to control; type: functional
Toxoplasma gondii [14] = assay: Antiparasitic activity against Toxoplasma gondii infected in HFF cells at 0.1 uM after 24 hrs by [3H]uracil incorporation assay relative to control; type: functional
Toxoplasma gondii [15] = assay: Antiparasitic activity against Toxoplasma gondii infected in HFF cells at 1 uM after 24 hrs by [3H]uracil incorporation assay relative to control; type: functional
Toxoplasma gondii [16] = assay: Antiparasitic activity against Toxoplasma gondii infected in HFF cells at 10 uM after 24 hrs by [3H]uracil incorporation assay relative to control; type: functional
Toxoplasma gondii [17] = assay: Antiparasitic activity against Toxoplasma gondii infected in HFF cells at 0.01 uM after 48 hrs by [3H]uracil incorporation assay relative to control; type: functional
Toxoplasma gondii [18] = assay: Antiparasitic activity against Toxoplasma gondii infected in HFF cells at 0.1 uM after 48 hrs by [3H]uracil incorporation assay relative to control; type: functional
Toxoplasma gondii [19] = assay: Antiparasitic activity against Toxoplasma gondii infected in HFF cells at 1 uM after 48 hrs by [3H]uracil incorporation assay relative to control; type: functional
Toxoplasma gondii [20] = assay: Antiparasitic activity against Toxoplasma gondii infected in HFF cells at 10 uM after 48 hrs by [3H]uracil incorporation assay relative to control; type: functional
L929 [21] = assay: Toxicity against mouse L929 cells at 0.010 uM after 24 hrs by MTT assay relative to control; type: cell-based; conditions: l929, 24 h, 0.01 µM; method in brief: as §1
L929 [22] = assay: Toxicity against mouse L929 cells at 0.10 uM after 24 hrs by MTT assay relative to control; type: cell-based; conditions: l929, 24 h, 0.1 µM; method in brief: as §1
L929 [23] = assay: Toxicity against mouse L929 cells at 1 uM after 24 hrs by MTT assay relative to control; type: cell-based; conditions: l929, 24 h; method in brief: as §1
L929 [24] = assay: Toxicity against mouse L929 cells at 10 uM after 24 hrs by MTT assay relative to control; type: cell-based; conditions: l929, 24 h; method in brief: as §1
L929 [25] = assay: Toxicity against mouse L929 cells at 0.010 uM after 48 hrs by MTT assay relative to control; type: cell-based; conditions: l929, 48 h, 0.01 µM; method in brief: as §1
L929 [26] = assay: Toxicity against mouse L929 cells at 0.10 uM after 48 hrs by MTT assay relative to control; type: cell-based; conditions: l929, 48 h, 0.1 µM; method in brief: as §1
L929 [27] = assay: Toxicity against mouse L929 cells at 1 uM after 48 hrs by MTT assay relative to control; type: cell-based; conditions: l929, 48 h; method in brief: as §1
L929 [28] = assay: Toxicity against mouse L929 cells at 10 uM after 48 hrs by MTT assay relative to control; type: cell-based; conditions: l929, 48 h; method in brief: as §1
Toxoplasma gondii [29] = assay: Antiparasitic activity against Toxoplasma gondii infected in mouse L929 cells at 0.01 uM after 24 hrs by [3H]uracil incorporation assay relative to control; type: functional
Toxoplasma gondii [30] = assay: Antiparasitic activity against Toxoplasma gondii infected in mouse L929 cells at 0.1 uM after 24 hrs by [3H]uracil incorporation assay relative to control; type: functional
Toxoplasma gondii [31] = assay: Antiparasitic activity against Toxoplasma gondii infected in mouse L929 cells at 1 uM after 24 hrs by [3H]uracil incorporation assay relative to control; type: functional
Toxoplasma gondii [32] = assay: Antiparasitic activity against Toxoplasma gondii infected in mouse L929 cells at 10 uM after 24 hrs by [3H]uracil incorporation assay relative to control; type: functional
Toxoplasma gondii [33] = assay: Antiparasitic activity against Toxoplasma gondii infected in mouse L929 cells at 0.01 uM after 48 hrs by [3H]uracil incorporation assay relative to control; type: functional
Toxoplasma gondii [34] = assay: Antiparasitic activity against Toxoplasma gondii infected in mouse L929 cells at 0.1 uM after 48 hrs by [3H]uracil incorporation assay relative to control; type: functional
Toxoplasma gondii [35] = assay: Antiparasitic activity against Toxoplasma gondii infected in mouse L929 cells at 1 uM after 48 hrs by [3H]uracil incorporation assay relative to control; type: functional
Toxoplasma gondii [36] = assay: Antiparasitic activity against Toxoplasma gondii infected in mouse L929 cells at 10 uM after 48 hrs by [3H]uracil incorporation assay relative to control; type: functional
Human alphaherpesvirus 1 = assay: Antiviral activity against HSV1 infected african green monkey Vero cells assessed as inhibition of viral-induced cytopathic effect; type: functional; conditions: Human alphaherpesvirus 1, Vero; read-out: ED50 (the source's name)
Method in brief: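 Simplified plaque reduction assay: serial dilutions of test compounds with herpes simplex type 1 virus in Vero African green monkey kidney cell cultures in 96-well trays.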

Plasmodium falciparum [37] = assay: Antimalarial activity against Plasmodium falciparum D6 at 80 ug/mL; type: functional, organism-based
Plasmodium falciparum [38] = assay: Antimalarial activity against Plasmodium falciparum W2 at 80 ug/mL; type: functional, organism-based

Row | Compound | IC50 (Plasmodium falciparum [1]) | selectivity ratio [2] | IC50 (Plasmodium falciparum [3]) | selectivity ratio [4] | IC50 (Vero) | Activity (HFF [5]) | Activity (HFF [6]) | Activity (HFF [7]) | Activity (HFF [8]) | Activity (HFF [9]) | Activity (HFF [10]) | Activity (HFF [11]) | Activity (HFF [12]) | Activity (Toxoplasma gondii [13]) | Activity (Toxoplasma gondii [14]) | Activity (Toxoplasma gondii [15]) | Activity (Toxoplasma gondii [16]) | Activity (Toxoplasma gondii [17]) | Activity (Toxoplasma gondii [18]) | Activity (Toxoplasma gondii [19]) | further results
1 | C=C1CCC[C@@H]2[C@@H](CC[C@@]3(C)CC[C@H]([C@H](C)C(=O)O)OO3)[C@H](C)CC[C@@]12C [SIGMOSCEPTRELLIN B] | 1.2 µg/mL (≈ 3.17 µM) | > 2.7 | 3.4 µg/mL (≈ 8.98 µM) | > 1 | 2.5 µg/mL (≈ 6.6 µM) | 0% | 0% | 86.81% | 87.41% | 0% | 5.56% | 64.37% | 94.65% | 0% | 84.72% | 96.49% | 94.91% | 37.57% | 98.32% | 100% | Activity (Toxoplasma gondii [20]): 100%; Activity (L929 [21]): 0%; Activity (L929 [22]): 0%; Activity (L929 [23]): 60.48%; Activity (L929 [24]): 92.96%; Activity (L929 [25]): 0%; Activity (L929 [26]): 0%; Activity (L929 [27]): 91.21%; Activity (L929 [28]): 91.05%; Activity (Toxoplasma gondii [29]): 0%; Activity (Toxoplasma gondii [30]): 18.61%; Activity (Toxoplasma gondii [31]): 91.88%; Activity (Toxoplasma gondii [32]): 96.62%; Activity (Toxoplasma gondii [33]): 24.15%; Activity (Toxoplasma gondii [34]): 35.17%; Activity (Toxoplasma gondii [35]): 98.82%; Activity (Toxoplasma gondii [36]): 100%
2 | CC1=C(CC/C(C)=C/CC[C@@]2(C)CC[C@@H]([C@@H](C)C(=O)O)OO2)C(C)(C)CCC1 [MUQUBILIN] | 2.9 µg/mL (≈ 7.39 µM) | > 1.6 | > 4.76 µg/mL | > 1 | 30 µg/mL (≈ 76.4 µM) | 0% | 7.15% | 86.15% | 85.85% | 0% | 0.94% | 85.93% | 84.73% | 3.16% | 84% | 86.18% | 91.72% | 0% | 62.88% | 87.94% | EC50 (Human alphaherpesvirus 1): 7.5 µg/mL (≈ 19.1 µM); Activity (Toxoplasma gondii [20]): 100%; Activity (L929 [21]): 0%; Activity (L929 [22]): 0%; Activity (L929 [23]): 66.3%; Activity (L929 [24]): 93%; Activity (L929 [25]): 0%; Activity (L929 [26]): 0%; Activity (L929 [27]): 83.36%; Activity (L929 [28]): 94.9%; Activity (Toxoplasma gondii [29]): 33.85%; Activity (Toxoplasma gondii [30]): 58.35%; Activity (Toxoplasma gondii [31]): 84.03%; Activity (Toxoplasma gondii [32]): 87.84%; Activity (Toxoplasma gondii [33]): 0%; Activity (Toxoplasma gondii [34]): 46.3%; Activity (Toxoplasma gondii [35]): 96.77%; Activity (Toxoplasma gondii [36]): 100%
3 | C=C1CCC[C@H]2[C@](C)(CC[C@]3(C)CC[C@H]([C@@H](C)C(=O)O)OO3)[C@@H](C)CC[C@]12C [SIGMOSCEPTRELLIN A] | 0.47 µg/mL (≈ 1.2 µM) |  | 0.42 µg/mL (≈ 1.07 µM) |  |  |  |  |  |  |  |  |  |  |  |  |  |  |  |  |  | 
4 | CC(=O)CCCC(C)(C)C(=O)CC/C(C)=C/CC[C@@]1(C)CC[C@H]([C@H](C)C(=O)O)OO1 [AIKUPIKOXIDE A] |  |  |  |  | 60 µg/mL (≈ 141 µM) |  |  |  |  |  |  |  |  |  |  |  |  |  |  |  | EC50 (Human alphaherpesvirus 1): 30 µg/mL (≈ 70.7 µM); IC50 (Plasmodium falciparum [37]): Not Active; IC50 (Plasmodium falciparum [38]): Not Active
